Among the data in ChEMBL document CHEMBL4842318, “A γ-lactam siderophore antibiotic effective against multidrug-resistant Pseudomonas aeruginosa, Klebsiella pneumoniae, and Acinetobacter spp” (Eur J Med Chem, 2021) are MIC and concentration values, retold here.

What is called MIC is the lowest concentration found to suppress growth.

The test system of series [1] is Acinetobacter baumannii. The experiment in a line: Antibacterial activity against carbapenem resistant Acinetobacter baumannii isolate PR-325 assessed as inhibition of bacterial growth at 1:1 compound to sulbactam concentration by microdilution method. In kind it is functional. In short, it runs like this:
(§1)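 Iron-depleted (Chelex-treated) cation-adjusted Mueller-Hinton broth microdilution; inoculum 6 × 10^4 cfu/mL. Test agent and sulbactam mixed 1:1 by mass and serially 2-fold diluted together. MIC in μg/mL.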

Series [2] is described as follows: Antibacterial activity against carbapenem susceptible Acinetobacter nosocomialis isolate PR-365 assessed as inhibition of bacterial growth in presence of 20 ug/ml sulbactam by microdilution method. As to conditions: dose 20 µg/ml. In kind it is functional. In short, it runs like this:
(§2)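 MIC by broth microdilution using iron-depleted (Chelex-treated) cation-adjusted Mueller-Hinton broth and 6 × 10^4 cfu/mL inoculum. Compound serially diluted with sulbactam held constant at 20 μg/mL.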
For orientation: In broth dilution the organism is exposed to a series of concentrations in liquid medium.

Series [3] in a line: Plasma concentration in SC dosed CD-1 mouse treated four times at 6 hrs interval measured after 6 hrs. The format is ADME, organism-based. In short, it runs like this:
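CD-1 mice dosed SC at 50 mg/kg. Plasma sampled at 0.167 to 24 h, three individual mice per time point, reported as mean and SD in ng/mL.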

Series [4] relates to Acinetobacter baumannii. As to the kind of experiment: Antibacterial activity against carbapenem resistant Acinetobacter baumannii isolate PR-314 assessed as bacterial growth inhibition by microdilution method. The format is functional. Summed up: (§3)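 Broth microdilution in Chelex-treated, iron-depleted cation-adjusted Mueller-Hinton broth, following the protocol used for siderophore-containing antibiotics; inoculum lowered to 6 × 10^4 cfu/mL; MIC read as growth inhibition, in μg/mL.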

Series [5] deals with Pseudomonas aeruginosa. The experiment in a line: Antibacterial activity against wild type Pseudomonas aeruginosa isolate PR-604 assessed as inhibition of bacterial growth by microdilution method. The format is functional. In short, it runs like this:
(§4)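 Broth microdilution MIC in iron-depleted (Chelex resin-treated) cation-adjusted Mueller-Hinton broth, following the protocol used for siderophore-containing antibiotics. Inoculum was lowered to 6 × 10^4 cfu/mL.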

Series [6] concerns Acinetobacter baumannii. The experiment in a line: Antibacterial activity against carbapenem resistant Acinetobacter baumannii isolate PR-459 assessed as inhibition of bacterial growth at 1:1 compound to sulbactam concentration by microdilution method. The format is functional. In short, it runs like this:
as §1

Series [7] deals with Acinetobacter baumannii. The experiment in a line: Antibacterial activity against carbapenem resistant Acinetobacter baumannii isolate PR-401 assessed as inhibition of bacterial growth in presence of 20 ug/ml sulbactam by microdilution method. In kind it is functional. Particulars: dose 20 µg/ml.
In series [8] the test system is Acinetobacter baumannii. As to the kind of experiment: Antibacterial activity against carbapenem resistant Acinetobacter baumannii isolate PR-423 assessed as inhibition of bacterial growth at 1:1 compound to sulbactam concentration by microdilution method. The format is functional. In short, it runs like this:
as §1

Series [9] has as its system Acinetobacter baumannii. As to the kind of experiment: Antibacterial activity against carbapenem resistant Acinetobacter baumannii isolate PR-326 assessed as bacterial growth inhibition by microdilution method. The format is functional. In short, it runs like this:
as §3

Series [10] concerns Pseudomonas aeruginosa. The experiment in a line: Antibacterial activity against wild type Pseudomonas aeruginosa isolate PR-651 leucine at 533 residue assessed as inhibition of bacterial growth by microdilution method. In kind it is functional. In short, it runs like this:
as §4

Series [11] relates to Acinetobacter baumannii. The experiment in a line: Antibacterial activity against carbapenem susceptible Acinetobacter baumannii isolate PR-478 assessed as bacterial growth inhibition by microdilution method. The format is functional. In short, it runs like this:
as §4

Series [12] in a line: Antibacterial activity against carbapenem susceptible Acinetobacter nosocomialis isolate PR-491 assessed as inhibition of bacterial growth in presence of 20 ug/ml sulbactam by microdilution method. The format is functional. Particulars: dose 20 µg/ml. In short, it runs like this: as §2
A short description of series [13]: Antibacterial activity against carbapenem susceptible Acinetobacter nosocomialis isolate PR-491 assessed as bacterial growth inhibition by microdilution method. The format is functional. In short, it runs like this: as §4

Molecules are shown by their SMILES.

In the case of `CC(C)(O/N=C(\C(=O)N[C@H]1CN2CC(C(=O)NCCN3C(=O)c4cc(O)c(O)cc4C3=O)=C(C(=O)O)N2C1=O)c1nc(N)sc1Cl)C(=O)O`, the MIC was over 16 µg/mL in the series on Acinetobacter baumannii [1]; at most 0.25 µg/mL in [2]; over 16 µg/mL in the series with Acinetobacter baumannii [4]; at most 0.25 µg/mL with Pseudomonas aeruginosa [5]; 8 µg/mL in the series on Acinetobacter baumannii [6]; at most 0.25 µg/mL with Acinetobacter baumannii [7]. Besides, the MIC in the series with Acinetobacter baumannii [8] was 8 µg/mL; with Acinetobacter baumannii [9], over 16 µg/mL; in the series on Pseudomonas aeruginosa [10], over 16 µg/mL; with Acinetobacter baumannii [11] it was 16 µg/mL; in [12], at most 0.25 µg/mL; in [13] it was over 16 µg/mL. Also, the concentration at 6 h in [3] is 1320 ng/mL.
